Assay results as given in ChEMBL document CHEMBL1137736, “Substituted quinolinyl chalcones and quinolinyl pyrimidines as a new class of anti-infective agents” (Eur J Med Chem, 2009).
In brackets after ≈: the same amount, converted by molar mass. Activity calls are given as the source filed them. No cut-off for these calls is given here.

System: Mycobacterium tuberculosis
Experiment: Antitubercular activity against Mycobacterium tuberculosis H37Rv after 4 weeks by serial twofold dilution method
Type: functional
Conditions: not given
Procedure, shortened: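 Serial twofold dilutions of a 1.0 mg/mL DMSO stock were incorporated into Middlebrook 7H10 agar slants with OADC. H37Rv grown on Lowenstein–Jensen medium was harvested in N-saline with 0.05% Tween-80 and dispersed with glass beads into a single-cell suspension. The working inoculum was 2 107 cfu/mL. MIC was the lowest concentration giving complete growth inhibition.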

Compound	MIC
CSc1ccc(-c2cc(-c3ccc(Nc4ccnc5cc(Cl)ccc45)cc3)nc(N)n2)cc1	inactive
COc1ccc(-c2cc(-c3ccc(Nc4ccnc5cc(Cl)ccc45)cc3)nc(N)n2)cc1	inactive
Nc1nc(-c2ccc(Nc3ccnc4cc(Cl)ccc34)cc2)cc(-c2cccnc2)n1	inactive

Same assay, conditions: 672 h

Compound	MIC [mg/L]
COc1cccc(/C=C/C(=O)c2ccc(Nc3ccnc4cc(Cl)ccc34)cc2)c1OC	3.12 (≈ 7.01 µM)
COc1cc(-c2cc(-c3ccc(Nc4ccnc5cc(Cl)ccc45)cc3)nc(N)n2)cc(OC)c1OC	12.5 (≈ 24.3 µM)
CC(C)c1ccc(-c2cc(-c3ccc(Nc4ccnc5cc(Cl)ccc45)cc3)nc(N)n2)cc1	6.25 (≈ 13.4 µM)
COc1ccc(OC)c(/C=C/C(=O)c2ccc(Nc3ccnc4cc(Cl)ccc34)cc2)c1	3.12 (≈ 7.01 µM)
Nc1nc(-c2ccc(Nc3ccnc4cc(Cl)ccc34)cc2)cc(-c2ccco2)n1	12.5 (≈ 30.2 µM)
O=C(/C=C/c1ccc(Cl)cc1)c1ccc(Nc2ccnc3cc(Cl)ccc23)cc1	6.25 (≈ 14.9 µM)
NC(=O)c1cnccn1 [PYRAZINAMIDE]	50 (≈ 406 µM)

System: Plasmodium falciparum
Experiment: Antimalarial activity as inhibition of schizont maturation against Plasmodium falciparum NF54 after 36 - 40 hrs
Type: functional
Conditions: not given
Procedure, shortened: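 P. falciparum NF-54 kept in RPMI-1640 with 25 mM HEPES, 1% D-glucose, 0.23% sodium bicarbonate and 10% heat-inactivated human serum. Compounds tested in duplicate at 0.25–[…] in 96-well microassay with parasitized cells, 37 C, candle jar, 36–40 h. Giemsa-stained smears scored for ring maturation to schizonts. MIC is lowest concentration blocking complete schizont maturation.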

Compound	MIC
COc1cccc(/C=C/C(=O)c2ccc(Nc3ccnc4cc(Cl)ccc34)cc2)c1OC	inactive
COc1cc(-c2cc(-c3ccc(Nc4ccnc5cc(Cl)ccc45)cc3)nc(N)n2)cc(OC)c1OC	inactive
CSc1ccc(-c2cc(-c3ccc(Nc4ccnc5cc(Cl)ccc45)cc3)nc(N)n2)cc1	1 mg/L (≈ 2.13 µM)
CC(C)c1ccc(-c2cc(-c3ccc(Nc4ccnc5cc(Cl)ccc45)cc3)nc(N)n2)cc1	1 mg/L (≈ 2.15 µM)
COc1ccc(OC)c(/C=C/C(=O)c2ccc(Nc3ccnc4cc(Cl)ccc34)cc2)c1	inactive
COc1ccc(-c2cc(-c3ccc(Nc4ccnc5cc(Cl)ccc45)cc3)nc(N)n2)cc1	2 mg/L (≈ 4.41 µM)
CCN(CC)CCCC(C)Nc1ccnc2cc(Cl)ccc12 (stereo unspecified) [CHLOROQUINE]	0.125 mg/L (≈ 0.391 µM)
Nc1nc(-c2ccc(Nc3ccnc4cc(Cl)ccc34)cc2)cc(-c2ccco2)n1	inactive
Nc1nc(-c2ccc(Nc3ccnc4cc(Cl)ccc34)cc2)cc(-c2cccnc2)n1	1 mg/L (≈ 2.35 µM)
O=C(/C=C/c1ccc(Cl)cc1)c1ccc(Nc2ccnc3cc(Cl)ccc23)cc1	inactive

System: Vero
Experiment: Cytotoxicity against african green monkey Vero cells after 24 hrs by MTS assay
Type: cell-based
Conditions: chlorocebus sabaeus
Procedure, shortened: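 VERO cells seeded at 10^4 cells/well in MEM with antibiotics and 10% FBS, incubated 24 h (37 C, 5% CO2). Medium then replaced by 5% FBS, antibiotic-free medium with compound or DMSO for 24 h. MTS added and A490 read after 2 h, with DMSO wells as 100% survival. Toxic means 50% inhibition at 10-fold the MIC.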

Compound	Activity
COc1cccc(/C=C/C(=O)c2ccc(Nc3ccnc4cc(Cl)ccc34)cc2)c1OC	Non-toxic
COc1ccc(OC)c(/C=C/C(=O)c2ccc(Nc3ccnc4cc(Cl)ccc34)cc2)c1	Non-toxic
NC(=O)c1cnccn1 [PYRAZINAMIDE]	Non-toxic

System: not listed separately
Experiment: Cytotoxicity against mouse BMDM cells after 5 days by MTS assay
Type: cell-based
Conditions: 120 h
Procedure, shortened: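 Mouse bone-marrow-derived macrophages plated at 10^5 cells/well in DMEM with antibiotics, 10% FBS, 15% (v/v) L-929 conditioned supernatant and non-essential amino acids. After compound exposure, incubated 5 days at 37 C, 5% CO2. MTS added and A490 read after 2 h, with DMSO wells as 100% survival. Toxic means 50% inhibition at 10-fold the MIC.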

Compound	Activity
COc1cccc(/C=C/C(=O)c2ccc(Nc3ccnc4cc(Cl)ccc34)cc2)c1OC	Non-toxic
COc1ccc(OC)c(/C=C/C(=O)c2ccc(Nc3ccnc4cc(Cl)ccc34)cc2)c1	Non-toxic
NC(=O)c1cnccn1 [PYRAZINAMIDE]	Non-toxic
